The list is not random: actives were taken first. Their share in the collection is about 2.5%.
TRPC4 block: blocks the mouse TRPC4 cation channel | Q9QUQ5 | HEK293 TRPC4beta/mu-opioid, DAMGO-evoked Fluo4 calcium flux; stronger effect = lower value | B-score at 10 µM | 0.39% of 300,000 active | AID 2247;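 active = B-score over 3 SD under the library average, no early fluorescence shift, positive overall ratio signal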
Target sequence (Q9QUQ5 whole entry, looked up): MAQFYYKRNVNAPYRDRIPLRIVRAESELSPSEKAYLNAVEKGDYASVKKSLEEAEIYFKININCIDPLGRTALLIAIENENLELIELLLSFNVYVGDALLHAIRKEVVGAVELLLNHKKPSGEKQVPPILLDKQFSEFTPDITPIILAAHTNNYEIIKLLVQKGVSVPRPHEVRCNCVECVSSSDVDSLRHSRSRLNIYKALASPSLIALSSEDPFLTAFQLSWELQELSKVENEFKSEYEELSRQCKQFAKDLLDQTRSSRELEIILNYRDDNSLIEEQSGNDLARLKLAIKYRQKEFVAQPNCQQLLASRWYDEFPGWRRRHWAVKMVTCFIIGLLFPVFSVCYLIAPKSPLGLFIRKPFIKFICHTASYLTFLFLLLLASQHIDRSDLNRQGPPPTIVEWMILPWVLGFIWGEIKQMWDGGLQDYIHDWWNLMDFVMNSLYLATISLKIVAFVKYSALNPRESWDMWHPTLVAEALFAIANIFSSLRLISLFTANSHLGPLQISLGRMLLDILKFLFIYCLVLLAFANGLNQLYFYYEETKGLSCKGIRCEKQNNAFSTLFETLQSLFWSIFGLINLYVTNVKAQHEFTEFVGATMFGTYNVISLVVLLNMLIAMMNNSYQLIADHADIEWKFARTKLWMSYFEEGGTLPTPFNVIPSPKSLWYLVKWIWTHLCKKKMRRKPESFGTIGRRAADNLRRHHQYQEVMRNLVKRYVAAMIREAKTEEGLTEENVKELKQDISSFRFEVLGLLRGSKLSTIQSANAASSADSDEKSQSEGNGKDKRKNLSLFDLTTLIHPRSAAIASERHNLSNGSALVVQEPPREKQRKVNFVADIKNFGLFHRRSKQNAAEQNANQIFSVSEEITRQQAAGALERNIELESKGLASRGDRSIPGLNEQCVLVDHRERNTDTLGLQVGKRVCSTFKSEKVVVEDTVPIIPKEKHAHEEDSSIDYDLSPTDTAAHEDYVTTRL
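Material: HEK293 cells with stable TRPC4beta plus mu-opioid receptor expression; probe or stimulus: DAMGO in two steps, submaximal then maximal; technique: Fluo4 calcium fluorescence by kinetic imaging, 5 s 1 Hz baseline; measure: integrated fluorescence ratio relative to baseline, converted to per-well B score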
TRPC6 inhibitor: mouse TRPC6 channel inhibition; Q61143; HEK293-TRPC6, membrane potential dye, ACh-evoked depolarization; stronger effect = lower value; B-score at 10 µM; 1.1% of 310,000 active; AID 2553;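 active = B-score under library mean minus 3 SD, initial fluorescence not abnormally high, positive integrated signal ratio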;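 also: B-score derived from integrated fluorescence ratio over the kinetic read; more negative B-score means stronger inhibition of depolarization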
TRPC6 act: mouse TRPC6 channel activation; Q61143; HEK293-TRPC6 membrane potential dye fluorescence; stronger effect = higher value; B-score at 10 µM; 0.13% of 310,000 active; AID 2550;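 active = B-score of the integrated fluorescence ratio above library mean plus 3 SD, and starting fluorescence ratio within library mean plus 5 SD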;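 also: higher score means more depolarization so channel activation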
DSG3 Ab inh: blocks pemphigus antibody binding to human desmoglein-3 | P32926 | DSG3-coupled beads, scFv-anti-DSG3-GFP binding, flow cytometry; stronger effect = lower value | binding (percent of control), % at 10 µM | 0.48% of 310,000 active | AID 588358;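 active = binding more than 3 SD below its plate's average and above zero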;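 also: hits lower antibody fragment binding to DSG3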
TRPC4 agonist: activators of mouse TRPC4 channel; HEK293 TRPC4beta/mu-opioid, Fluo4 calcium fluorescence; stronger effect = higher value; AID 2237; 0.49% of 310,000 active; B-score at 10 µM;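 active = B-score above 5 SD of library B-scores, and initial fluorescence ratio not above library mean plus 5 SD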;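 also: positive B-score marks a calcium rise read as TRPC4 activation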
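Incubation: 45 min room-temperature Fluo4 loading, 110 s read / System: HEK293 cells stably co-expressing mouse TRPC4beta and mu-opioid receptor / Signal: Fluo4 fluorescence, kinetic / Control set: buffer (low) and maximal DAMGO (high) / Measure: integrated baseline-normalised fluorescence ratio, converted to per-well B score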
TRPC4 PAM: allosteric potentiators of mouse TRPC4 channel. B-score at 10 µM. HEK293 TRPC4beta/mu-opioid, DAMGO EC20, Fluo-4 Ca2+ flux; stronger effect = higher value. 0.42% of 310,000 active;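 active = B-score of calcium response area above 5 SD of library B-scores, with initial fluorescence ratio within 5 SD of library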
Hits are given with their value; 0 = inactive; - = no result shown.

SMILES	TRPC4 block	TRPC6 inhibitor	TRPC6 act	DSG3 Ab inh	TRPC4 agonist	TRPC4 PAM
Cc1c(OCC(=O)NCCCN2CCCC2=O)ccc2c3c(c(=O)oc12)CCCC3	0	0	0	-	0	0
C=CCn1c(SCc2ccc(F)cc2)nc2c1c(=O)[nH]c(=O)n2C	0	0	0	0	0	0
CCN(CC)c1cc(C)c2cc(NC(=O)c3ccccc3F)ccc2n1	0	0	0	0	0	0
Cn1c(=O)c2sc3c(c2n(CC(=O)Nc2ccccc2)c1=O)COC(C)(C)C3	0	0	0	-	0	0
CCOCCCn1cnc2c(c1=O)c1nc3ccccc3nc1n2-c1ccc(C)cc1	-8	0	0	0	0	0
COc1ccc(OC)c(/C=N/NC(=O)C(=O)N/N=C/c2cc(OC)ccc2OC)c1	0	0	0	54	0	0
Cc1onc(-c2c(Cl)cccc2Cl)c1C(=O)O/N=C(\C#N)c1c(Cl)cccc1Cl	0	0	0	-	0	0
Cc1cc(NC(=O)c2cc(-c3cccs3)nc3ccccc23)no1	-6	0	0	0	0	0
CC(=O)c1cccc(NC(=O)CSc2nc3ccccc3c(=O)n2CCCN2CCOCC2)c1	-	-	-	0	-	-
COc1cccc(-c2nc(NCc3ccco3)c3ccccc3n2)c1O	0	0	0	64	0	0
Cc1cc(Nc2cccc(F)c2)n2c(n1)nc1ccccc12	0	0	0	0	0	0
CCn1cc(CN2CCC(C(=O)Nc3ccc(Oc4ccccc4)nc3)CC2)cn1	0	0	0	0	0	0
CCOC(=O)Cn1ncn(-c2ccc(OC(F)(F)F)cc2)c1=O	0	0	0	0	0	0
Cn1c(CCc2ccccc2)n[nH]c1=S	0	0	0	0	0	0
CS(=O)c1ccccc1-c1nc(-c2ccc(Cl)cc2)no1 (configuration not stated)	0	0	0	0	0	0
OCc1cn(-c2ccccc2)nc1-c1ccc(-c2nn(-c3ccccc3)cc2CO)cc1	0	0	0	-	0	0
Cc1[nH]n(-c2ccccc2)c(=O)c1N=Nc1cccc(S(=O)(=O)N2CCOCC2)c1	0	0	0	64.3	0	0
Nc1ncc(Br)cc1S(=O)(=O)Nc1cc(C(F)(F)F)cc(C(F)(F)F)c1	0	0	0	0	46	0
Cc1ccc(COn2c(-c3ccc(Cl)cc3Cl)nc3ncccc32)cc1	-8	0	0	-	59	0
COc1ccc(S(=O)(=O)N2CCN(CC(=O)Nc3ccccc3OC)CC2)cc1	0	0	0	75.0	0	0
CC(=O)CCC(=O)OCC(=O)c1ccc(C(F)(F)F)cc1	0	0	0	0	0	0
CC(C)[C@@H](NC(=O)C1CCC(CNC(=O)[C@H](Cc2ccccc2)NC(=O)OC(C)(C)C)CC1)C(=O)O (some centres not stated)	0	0	0	0	0	0
CC(=O)N1c2ccc(S(=O)(=O)N3CCCC(C(=O)N4CCC(C)CC4)C3)cc2CC1C (configuration not stated)	0	0	0	-9.0	0	0
N=c1oc2ccc3ccccc3c2cc1C(N)=S	0	0	0	80	0	0
O=C(CN1C(=O)C2CCCCC2C1=O)N1CCN(c2ncccn2)CC1 (configuration not stated)	0	0	0	0	0	0
SMILES	TRPC4 block	TRPC6 inhibitor	TRPC6 act	DSG3 Ab inh	TRPC4 agonist	TRPC4 PAM
CC(C)Cn1c(CN2CCN(C)C(CCO)C2)nc2ccccc21 (configuration not stated)	0	0	0	0	0	19
CO/N=C/c1ccc(N2CCN(C(=O)c3ccc(Cl)cc3Cl)CC2)c([N+](=O)[O-])c1	0	0	0	0	0	12
O=C(Nc1ccc(F)cc1)Nc1ccccc1C(=O)NCCN1CCNC1=O	0	0	0	0	0	0
O=C(O)CCNc1nc(-c2ccccc2)c2cc(Br)ccc2n1	0	0	0	0	0	16
Cc1nn(CC(=O)Nc2ccc(N3CCOCC3)cc2)c(C)c1[N+](=O)[O-]	-	-	-	0	-	-
Cc1nc(N2CCN(C)CC2)c2c3c(sc2n1)CCCC3	0	-5.44	0	0	0	0
COc1ccccc1N(C(=O)c1snc(C(N)=O)c1N)C(C(=O)NCc1ccccc1)c1ccc(O)cc1 (configuration not stated)	-8	0	0	0	0	0
CCCn1c(NC(=O)c2ccc(Cl)c(S(=O)(=O)N3CCCC3)c2)nc2ccccc21	-7	0	0	0	0	32
O=C(O)c1cccc(S(=O)(=O)N2CCN(C(c3ccccc3)c3ccccc3)CC2)c1	-9	0	0	0	0	0
S=C(NCc1ccco1)N1CCN(c2cccc(Cl)c2)CC1	-5	0	0	0	0	0
CN1CCc2c1nc1ccccc1c2N (tested in a mixture with another compound)	0	0	0	0	0	0
CN1CCN(c2ccc(NC(=O)c3ccc(-c4ccc(Br)cc4)o3)cc2)CC1	-7	0	0	0	48	0
O=C(NCc1ccccc1)c1ncn(Cc2ccccc2)c1C(=O)NCc1ccccc1	-	-	-	0	-	-
Cc1cccc(CN2CCC(Oc3ccc(C(=O)N4CCCC4)cc3)CC2)n1	0	0	0	0	0	0
CC(NC(=O)c1ccco1)C(=O)OC(C)C(=O)NCc1ccccc1 (configuration not stated)	0	0	0	-	0	0
O=C(Cn1nnc(-c2cccs2)n1)NNC(=O)c1ccccc1Cl	0	0	0	0	0	0
O=[N+]([O-])c1ccc(S(=O)(=O)Nc2ccccn2)cc1	0	0	0	0	0	0
CCN(CC)CCCOc1ccc(Cl)c(Cl)c1	0	0	0	0	46	24
Cc1ccccc1-n1nnnc1SCC(=O)Nc1ccc(N2CCN(C)CC2)cc1	0	0	0	0	0	0
COc1cc(Cl)c(C)cc1NC(=O)CSC1=NCCS1	-	-	-	0	-	-
COc1ccc(N2CCN(C(=O)COC(=O)/C=C/c3ccc(OC(F)F)cc3)CC2)cc1	0	0	0	90	0	0
COc1ccc(Nc2nc(-c3ccccc3)nc3ccccc23)c(OC)c1	0	0	0	0	0	0
CCCC1OC(c2ccco2)OCC1CC (configuration not stated)	-	-	-	0	-	-
